# In ChEMBL document CHEMBL1152428 (Bioorg Med Chem, 2009):
# The source made the active and inactive calls. No cut-off for these calls is given here.
# Tests used:
# [1] = Inhibition of Marthasterias glacialis CDK1/cyclin B after 30 mins by scintillation counting
# [2] = target: Cyclin-dependent kinase 5/CDK5 activator 1 (Homo sapiens, UniProt Q00535); assay: Inhibition of GST-fused recombinant CDK5/p25 expressed in Escherichia coli after 30 mins by scintillation counting
# [3] = target: Glycogen synthase kinase-3 (Sus scrofa, UniProt B2LUN4+I6LNT8); assay: Inhibition of pig brain GSK3alpha/beta after 30 mins by scintillation counting
# [4] = target: Cyclin-dependent protein kinase PHO85 (Saccharomyces cerevisiae S288c) (UniProt P17157); assay: Inhibition of Saccharomyces cerevisiae YRP1 Pho85 assessed as induction of nuclear localization of GFP-tagged transcription factor Pho4 at 250 uM after 3 hrs by fluorescence microscopy
# Chain of Cyclin-dependent protein kinase PHO85 (Saccharomyces cerevisiae S288c) (P17157 whole entry): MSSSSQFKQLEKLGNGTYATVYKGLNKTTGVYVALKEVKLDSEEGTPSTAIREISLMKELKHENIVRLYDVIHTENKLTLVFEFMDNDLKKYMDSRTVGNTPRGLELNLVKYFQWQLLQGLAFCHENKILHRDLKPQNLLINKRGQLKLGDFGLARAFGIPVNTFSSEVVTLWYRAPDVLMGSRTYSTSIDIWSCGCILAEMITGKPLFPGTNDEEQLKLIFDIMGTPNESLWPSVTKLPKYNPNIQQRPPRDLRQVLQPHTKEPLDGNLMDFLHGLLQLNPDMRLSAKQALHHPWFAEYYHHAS
# Procedure, shortened: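 The drug-sensitized strain YRP1 (snq2Δ pdr5Δ erg6Δ) carried a Pho4-GFP plasmid. Cells were grown overnight without uracil, diluted to OD600 0.5 and treated with 250 µM drug, with methanol as vehicle. After 3 h, GFP localization was examined by fluorescence microscopy (excitation 455–495 nm).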
# [5] = target: Cyclin-dependent kinase 1 (Saccharomyces cerevisiae S288c, UniProt P00546); assay: Inhibition of hemagglutininin-tagged Saccharomyces cerevisiae MNY629 Cdc28/Clb2
# Chain of Cyclin-dependent kinase 1 (P00546 whole entry): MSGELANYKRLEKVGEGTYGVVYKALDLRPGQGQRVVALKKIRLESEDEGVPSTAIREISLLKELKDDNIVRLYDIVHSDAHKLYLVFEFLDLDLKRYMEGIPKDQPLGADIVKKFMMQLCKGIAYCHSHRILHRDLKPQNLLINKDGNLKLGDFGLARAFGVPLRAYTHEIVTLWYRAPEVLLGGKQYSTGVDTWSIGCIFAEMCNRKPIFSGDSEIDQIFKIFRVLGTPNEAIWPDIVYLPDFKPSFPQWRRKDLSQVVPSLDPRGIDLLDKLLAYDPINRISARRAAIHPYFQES
# Procedure, shortened: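 Cdc28/Clb2-HA was immunoprecipitated from strain MNY629 extracts with anti-HA and protein A/G agarose. Kinase reactions ran 30 min at 30 °C with histone H1, 15 µmol/l [γ-33P]ATP (stock) and varying drug concentrations in buffer C (25 mM MOPS pH 7.2, 15 mM MgCl2, 5 mM EGTA, 1 mM DTT, phosphatase inhibitors). Products were spotted on P81 paper, washed in 1% phosphoric acid and counted by scintillation. IC50 was taken from the dose–response curve.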
# [6] = test system: Saccharomyces cerevisiae; assay: Growth inhibition of drug-sensitized Saccharomyces cerevisiae YRP1 assessed as growth deffect; type: functional, organism-based
# Procedure, shortened: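 Growth defect of the drug-sensitized YRP1 strain (snq2Δ pdr5Δ erg6Δ) was scored on agar plates by halo assay.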
# [7] = Inhibition of histidine6-tagged Plasmodium falciparum recombinant GSK3 expressed in Escherichia coli by scintillation counting
# [8] = target: Cyclin-dependent kinase 1 (Saccharomyces cerevisiae S288c) (UniProt P00546); assay: Binding affinity to Saccharomyces cerevisiae Cdc28
# Chain of Cyclin-dependent kinase 1 (Saccharomyces cerevisiae S288c) (P00546 2-298 limits assumed): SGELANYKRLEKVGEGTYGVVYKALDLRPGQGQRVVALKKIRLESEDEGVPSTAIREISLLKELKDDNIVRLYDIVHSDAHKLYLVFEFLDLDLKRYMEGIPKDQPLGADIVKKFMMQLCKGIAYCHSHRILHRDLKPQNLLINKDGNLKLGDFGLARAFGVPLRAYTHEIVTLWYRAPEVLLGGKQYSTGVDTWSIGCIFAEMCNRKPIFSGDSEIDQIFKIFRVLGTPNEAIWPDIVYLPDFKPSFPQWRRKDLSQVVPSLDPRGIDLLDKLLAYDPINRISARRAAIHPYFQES
# Procedure, shortened: (§1)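 Budding yeast grown to OD600 ~2 were lysed under 2.5 kbar pressure in breaking buffer (25 mM Tris pH 7.4, 100 mM NaCl, 0.2% Triton X100, phosphatase and protease inhibitors) and clarified. The lysate was incubated with Sepharose matrices carrying linker-attached drug (3 µmol/ml resin), methyl control or ethanolamine-blocked beads. Bound proteins were eluted in Laemmli buffer and analysed by SDS–PAGE with silver staining or western blot.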
# [9] = target: Cyclin-dependent protein kinase PHO85 (Saccharomyces cerevisiae S288c) (UniProt P17157); assay: Binding affinity to Saccharomyces cerevisiae Pho85; procedure, shortened: as §1
# Chain of Cyclin-dependent kinase 5/CDK5 activator 1 (Q00535 whole entry, the tested form may be a part): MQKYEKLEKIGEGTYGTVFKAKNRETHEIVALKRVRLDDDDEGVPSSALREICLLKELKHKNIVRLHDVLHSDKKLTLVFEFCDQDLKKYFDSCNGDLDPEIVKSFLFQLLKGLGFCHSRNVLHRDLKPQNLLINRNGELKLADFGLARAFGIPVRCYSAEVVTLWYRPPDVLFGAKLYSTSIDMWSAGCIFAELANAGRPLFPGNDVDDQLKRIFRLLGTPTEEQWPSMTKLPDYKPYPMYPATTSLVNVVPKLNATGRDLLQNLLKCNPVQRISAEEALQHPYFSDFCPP
# Chain of Cyclin-dependent kinase 5/CDK5 activator 1 (Q15078 whole entry, further chain, the tested form may be a part): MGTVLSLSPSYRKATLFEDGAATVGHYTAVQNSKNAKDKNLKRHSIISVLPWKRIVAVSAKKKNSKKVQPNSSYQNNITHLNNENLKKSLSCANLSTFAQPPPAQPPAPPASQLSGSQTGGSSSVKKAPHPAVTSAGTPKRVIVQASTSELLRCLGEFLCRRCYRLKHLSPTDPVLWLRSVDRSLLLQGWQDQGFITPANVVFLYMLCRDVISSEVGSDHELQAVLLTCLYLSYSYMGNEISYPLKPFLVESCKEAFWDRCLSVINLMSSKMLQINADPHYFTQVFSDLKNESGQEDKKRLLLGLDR
Structure (SMILES),IC50 [1] [µM],IC50 [2] [µM],IC50 [3] [µM],Activity [4],IC50 [5] [µM],IC50 [7] [µM],Activity [8],Activity [9],growth inhibition (GI) [6]
CCCCc1c(-c2ccc(OCCOCCOCCN)cc2)n(C)c2nccnc12,100,50,45,–,–,–,–,–,–
CCCCc1c(-c2ccc(O)c(-c3cn(CCOCCOCCN)nn3)c2)[nH]c2nccnc12,6.7,> 10,5.8,–,–,–,–,–,–
CCCCc1c(-c2ccc(OCCOCCOCCN)cc2)[nH]c2nccnc12,0.23,0.66,0.34,–,–,–,–,–,–
CCCCc1c(-c2ccc(O)c(-c3cn(CCOCCOCCN)nn3)c2)n(C)c2nccnc12,> 10,> 10,> 10,–,–,–,–,–,–

# Further lines, with some results ahead:
IC50 [1] [µM],IC50 [2] [µM],IC50 [3] [µM],Activity [4],IC50 [5] [µM],IC50 [7] [µM],Activity [8],Activity [9],Structure (SMILES),growth inhibition (GI) [6]
–,–,0.65,Active,2.5,5.5,–,–,CCCCc1c(-c2ccc(O)cc2)[nH]c2nccnc12 [ALOISINE A],inactive
140,160,> 200,–,> 33,> 100,inactive,inactive,CCCCc1c(-c2ccc(O)cc2)n(C)c2nccnc12 [N-METHYL-ALOISINE A],–
